Reference: article PMC2744100 (Journal of medicinal chemistry, 2009)
Where two headings read alike, the source gives them in different places.

How the values were obtained:
TCCYP51 [1] = biological target: T1, TCCYP51 (Trypanosoma cruzi, UniProt Q7Z1V1); details: read-out: Kd of enzyme/substrate complex formation; preferred substrate; cited from earlier work
TCCYP51 [2] = biological target: T1, TCCYP51; assay: Spectral titration of TCCYP51; assay type: binding; details: ligand-free maximum 417 nm
[3] = system: TC trypomastigotes and amastigotes; assay: Growth inhibition assay in TC cells; assay type: cell-based, Trypanosoma cruzi; details: for Effect on parasites in cardiomyocytes at 20 μM: 20 μM compound; for Antiparasitic effect in both human forms of TC: pre-treatment of trypomastigotes, 1–50 μM
Method in brief: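 Trypomastigotes (10^6) pre-exposed 30 min to test compound in DMSO (1–50 μM) or DMSO alone. Then added in triplicate to rat cardiomyocyte monolayers, 10 parasites/cell, for 2 h. Unbound parasites were removed and cultures kept 72 h in DMEM + 10% FBS. T. cruzi per 200 cells and % infection were counted microscopically on Giemsa stain. Mean ± SD; Student t test versus DMSO.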

TC epimastigotes [4] = assay: TC cellular sterol analysis; assay type: cell-based, Trypanosoma cruzi; details: 50 μM, TLC
TCCYP51 [5] = biological target: T1, TCCYP51; assay: ESI-MS analysis of non-covalent interactions in TCCYP51; assay type: binding; details: ESI-mass spectrometry, 20-HCl 100 μM
[6] = system: rat cardiomyocyte monolayers; assay: Effect on cardiomyocyte monolayers in the growth inhibition assay; assay type: cell-based; details: concentrations higher than 10 μM
TCCYP51 [7] = biological target: T1, TCCYP51; assay type: biochemical; details: reconstituted enzyme reaction
TC epimastigotes [8] = details: 1 μM; cited from earlier work
TC cells = details: published values; cited from earlier work

T1 sequence (Q7Z1V1 whole entry): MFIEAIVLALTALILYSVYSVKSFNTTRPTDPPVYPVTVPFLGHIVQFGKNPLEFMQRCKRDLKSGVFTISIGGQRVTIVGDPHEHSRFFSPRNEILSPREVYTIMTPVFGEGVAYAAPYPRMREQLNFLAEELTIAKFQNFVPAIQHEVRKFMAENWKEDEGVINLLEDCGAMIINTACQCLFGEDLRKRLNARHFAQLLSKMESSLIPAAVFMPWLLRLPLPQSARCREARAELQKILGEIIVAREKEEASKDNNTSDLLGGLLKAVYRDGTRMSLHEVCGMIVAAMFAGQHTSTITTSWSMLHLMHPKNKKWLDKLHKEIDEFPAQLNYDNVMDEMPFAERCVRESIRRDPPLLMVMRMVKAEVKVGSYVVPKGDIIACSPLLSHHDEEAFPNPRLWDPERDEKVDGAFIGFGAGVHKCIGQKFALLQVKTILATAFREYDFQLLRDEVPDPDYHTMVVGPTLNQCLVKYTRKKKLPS

Which Kd (TCCYP51 [1]) does the source give for `C=C(CC[C@@H](C)[C@H]1CC[C@@]2(C)C3=C(CC[C@]12C)[C@@]1(C)CC[C@H](O)C(C)(C)[C@@H]1CC3)C(C)C` [24-methylenedihydrolanosterol] here?
The Kd was about 1000 nM.

With `CCC(C(=O)Nc1ccncc1)c1ccccc1` (centres unmarked) [Compound 5, 2-phenyl-N-pyridin-4-ylbutanamide] as the molecule, how does the “Spectral Response in TCCYP51, Soret band maximum” value (from here on “Spectral Response in TCCYP51”) (TCCYP51 [2]) read?
The value was 422 nm.

For `O=C(Nc1ccncc1)C1c2ccccc2Oc2ccccc21` [Compound 7], which “Spectral Response in TCCYP51” value (TCCYP51 [2]) is on record?
The value was 422 nm.

For `CC1CCC(C(=O)NC(Cc2c[nH]c3ccccc23)C(=O)Nc2ccncc2)CC1` (centres unmarked) [Compound 9], which “Spectral Response in TCCYP51” value (TCCYP51 [2]) is on record?
Its value is 422 nm.

And the “Effect on parasites in cardiomyocytes at 20 μM” value (shortened to “Effect on parasites”) ([3]; 72 h)?
The value was “practically eliminated from cardiomyocytes”.

And the “Antiparasitic effect in both human forms of TC” value (shortened to “Antiparasitic effect”) [3]?
Its value is “clear dose-dependent antiparasitic effect”.

With `COc1ccc2c(c1)c(CC(=O)Nc1cccnc1)c(C)n2C(=O)c1ccc(Cl)cc1` [Compound 12] as the molecule, how does the “Spectral Response in TCCYP51” value (TCCYP51 [2]) read?
The value was 422 nm.

For `COc1ccc2c(c1)c(CC(=O)NCc1ccccn1)c(C)n2C(=O)c1ccc(Cl)cc1` [Compound 13], which “Spectral Response in TCCYP51” value (TCCYP51 [2]) is on record?
The value was 418 nm.

And the “Effect on parasites” value ([3]; 72 h)?
The value was “practically eliminated from cardiomyocytes”.

And the “Antiparasitic effect” value [3]?
Its value is “clear dose-dependent antiparasitic effect”.

Which “Spectral Response in TCCYP51” value (TCCYP51 [2]) does the source give for `COc1ccc2c(c1)c(CC(=O)NCc1ccncc1)c(C)n2C(=O)c1ccc(Cl)cc1` [Compound 14] here?
The value was 422 nm.

Which “Spectral Response in TCCYP51” value (TCCYP51 [2]) does the source give for `COc1ccc2c(c1)c(CC(=O)NC(C)c1ccncc1)c(C)n2C(=O)c1ccc(Cl)cc1` (centres unmarked) [Compound 15] here?
The value was 422 nm.

With `COc1ccc2c(c1)c(CC(=O)Nc1ccccn1)c(C)n2C(=O)c1ccc(Cl)cc1` [Compound 16] as the molecule, how does the “Spectral Response in TCCYP51” value (TCCYP51 [2]) read?
Its value is 416 nm.

For `COc1ccc2c(c1)c(CC(=O)Nc1ncccn1)c(C)n2C(=O)c1ccc(Cl)cc1` [Compound 17], which “Spectral Response in TCCYP51” value (TCCYP51 [2]) is on record?
Its value is 417 nm.

Which “Spectral Response in TCCYP51” value (TCCYP51 [2]) does the source give for `COc1ccc2c(c1)c(CC(=O)NCc1ccc(Cl)nc1)c(C)n2C(=O)c1ccc(Cl)cc1` [Compound 18] here?
Its value is 420 nm.

And the “Effect on parasites” value ([3]; 72 h)?
The value was “practically eliminated from cardiomyocytes”.

What about the “Antiparasitic effect” value [3] of the same molecule?
Its value is “clear dose-dependent antiparasitic effect”.

Which “Spectral Response in TCCYP51” value (TCCYP51 [2]) does the source give for `COc1ccc2c(c1)c(CC(=O)NCc1ccc(C(F)(F)F)nc1)c(C)n2C(=O)c1ccc(Cl)cc1` [Compound 19] here?
The value was 420 nm.

For `COc1ccc2c(c1)c(CC(=O)NCCc1cccnc1)c(C)n2C(=O)c1ccc(Cl)cc1` [Compound 20], which “Effect on TC cellular sterol composition” value (TC epimastigotes [4]) is on record?
The value was “very similar effect on cellular sterol composition”.

And the “Spectral Response in TCCYP51” value (TCCYP51 [2])?
Its value is 422 nm.

And the “Effect on parasites” value ([3]; 72 h)?
The value was “practically eliminated from cardiomyocytes”.

And the “ED50 (growth inhibition)” value ([3]; TC amastigotes in cardiomyocytes, 72 h)?
Its value is under 1000 nM.

And the “Antiparasitic effect” value [3]?
Its value is “clear dose-dependent antiparasitic effect”.

And the “Binding stoichiometry to TCCYP51” value (TCCYP51 [5])?
The value was “simultaneous binding of two inhibitor molecules to the enzyme”.

Which “Spectral Response in TCCYP51” value (TCCYP51 [2]) does the source give for `COc1ccc2c(c1)c(CC(=O)NCCc1cccc(Cl)c1)c(C)n2C(=O)c1ccc(Cl)cc1` [Compound 21] here?
The value was 419 nm.

What about the “Effect on cardiomyocyte monolayers” value [6] of the same molecule?
The value was “release cardiomyocyte monolayers at higher concentrations”.

What about the “Character of TCCYP51 inhibition (reversibility)” value (TCCYP51 [7]) of the same molecule?
Its value is “functionally irreversible”.

What does the source list for `COc1ccc2c(c1)c(CC(=O)NCC(C)c1ccccc1)c(C)n2C(=O)c1ccc(Cl)cc1` (centres unmarked) [Compound 22]?
Spectral Response in TCCYP51, Soret band maximum (TCCYP51 [2]): 419 nm; Effect on cardiomyocyte monolayers [6]: release cardiomyocyte monolayers at higher concentrations; Character of TCCYP51 inhibition (reversibility) (TCCYP51 [7]): functionally irreversible

For `O=C(NC(Cn1ccnc1)c1ccc(Cl)cc1Cl)c1ccc(-c2nnc(-c3ccccc3)o2)cc1` (centres unmarked) [SDZ-284629, N-(1-(2,4-dichlorophenyl)-2-(1H-imidazol-1-yl)ethyl)-4-(5-phenyl-1,3,4-oxadiazol-2-yl)benzamide], which “Effect on TC cellular sterol composition” value (TC epimastigotes [8]) is on record?
Its value is “the pathway practically stops at the stage of the C14-methylated sterol precursors”.

For `O=C(Cn1ccnc1[N+](=O)[O-])NCc1ccccc1` [benznidazole], which “ED50 in TC cells” value (TC cells) is on record?
The value was 25000 to 50000 nM.
